For 18 molecules, Ki, Lw/Bw and Reduction results are on record in ChEMBL document CHEMBL1128453, “Peptidyl alpha-ketoheterocyclic inhibitors of human neutrophil elastase. 3. In vitro and in vivo potency of a series of peptidyl alpha-ketobenzoxazoles” (J Med Chem, 1995).

In one assay the target is T1, Neutrophil elastase (Homo sapiens, UniProt P08246).
T1 sequence (P08246 whole entry): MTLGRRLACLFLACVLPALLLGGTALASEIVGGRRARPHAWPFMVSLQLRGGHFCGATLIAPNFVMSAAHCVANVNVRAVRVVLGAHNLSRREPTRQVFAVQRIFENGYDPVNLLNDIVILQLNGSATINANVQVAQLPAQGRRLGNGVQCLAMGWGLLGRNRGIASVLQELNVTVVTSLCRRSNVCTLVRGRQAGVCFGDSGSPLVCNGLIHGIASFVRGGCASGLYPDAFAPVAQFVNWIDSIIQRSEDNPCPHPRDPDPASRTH
Briefly: Inhibition of human neutrophil elastase-catalyzed hydrolysis of the synthetic substrate MeO-Suc-Ala-Ala-Pro-Val-pNa.

Assay [1] deals with T2, Neutrophil elastase (Homo sapiens) (UniProt P08246).
T2 sequence (whole entry): T1 sequence (P08246 whole entry)
The conditions noted are these: Lung.

Assay [2] in a line: Percentage reduction in erythrocytes following elastase challenge/treatment. Type of assay: functional. Also noted: concentration or dose not given beside the values. The method, boiled down: (§1)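 Male Syrian hamsters (90–110 g), anaesthetised with brevital sodium (30 mg/kg ip), received intratracheal HNE (400 μg in 0.01 M PBS). Test agent was given intratracheally, either admixed with the enzyme or predosed (shortest interval 6 h). Dose interval is the longest with significant lesion inhibition. At 24 h, wet lung weight/body weight and lavage red/white cells (Coulter) were measured. Results are % reduction scaled between the HNE and saline controls (p = 0.05).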

The nature of assay [3]: Percent reduction in leukocytes following elastase challenge/treatment. In kind it is functional. Also noted: concentration or dose not given beside the values. The method, boiled down: as §1

For the molecule `CC(C)[C@H](NC(=O)[C@@H]1CCCN1C(=O)[C@@H](NC(=O)OCc1ccccc1)C(C)C)C(=O)c1nc2cc(C#N)ccc2o1`, at Neutrophil elastase, the Ki (in general, the equilibrium dissociation constant of an inhibitor or competing ligand from its target) turned out to be 1.8 nM.
In turn, `COC(=O)c1ccc2oc(C(=O)[C@@H](NC(=O)[C@@H]3CCCN3C(=O)[C@@H](NC(=O)c3ccc(NC(=O)NS(=O)(=O)c4ccc(Cl)cc4)cc3)C(C)C)C(C)C)nc2c1` gave a Lw/Bw in assay [1] of 48. Besides, the Reduction is listed as 13% in assay [2] and -31% in assay [3]. On Neutrophil elastase, this molecule gave an inhibition constant (Ki) of 0.06 nM.
In the case of `COC(=O)c1ccc2nc(C(=O)[C@@H](NC(=O)[C@@H]3CCCN3C(=O)[C@@H](NC(=O)c3ccc(C(=O)NS(=O)(=O)c4ccc(Cl)cc4)cc3)C(C)C)C(C)C)oc2c1`, the Reduction in assay [2] is reported as 76%; in assay [3], 72%.
Regarding `CC(C)[C@H](NC(=O)[C@@H]1CCCN1C(=O)[C@@H](NC(=O)OCc1ccccc1)C(C)C)C(=O)c1nc2cc(CC(=O)O)ccc2o1`, the affinity at Neutrophil elastase corresponds to a Ki of 4.4 nM.
In assay [1], `COC(=O)c1ccc2oc(C(=O)[C@@H](NC(=O)[C@@H]3CCCN3C(=O)[C@@H](NC(=O)c3ccc(NS(=O)(=O)C(F)(F)F)cc3)C(C)C)C(C)C)nc2c1` returned a Lw/Bw of 71. The Reduction turned out to be 82% in assay [2] and 77% in assay [3]. Besides, the Ki on Neutrophil elastase worked out at 0.3 nM.
For the molecule `COC(=O)Cc1ccc2oc(C(=O)[C@@H](NC(=O)[C@@H]3CCCN3C(=O)[C@@H](NC(=O)OCc3ccccc3)C(C)C)C(C)C)nc2c1`, the Ki on Neutrophil elastase was determined as 1.1 nM.
For the molecule `CC(C)[C@H](NC(=O)[C@@H]1CCCN1C(=O)[C@@H](NC(=O)OCc1ccccc1)C(C)C)C(=O)c1nc2cc(Cl)ccc2o1`, the Ki on Neutrophil elastase turned out to be 1.1 nM.
Regarding `CC(C)[C@H](NC(=O)[C@@H]1CCCN1C(=O)[C@@H](NC(=O)c1ccc(C(=O)NS(C)(=O)=O)cc1)C(C)C)C(=O)c1nc2ccccc2o1`, the Lw/Bw in assay [1] was determined as 87. Further, the results for the Reduction in assay [2] and in assay [3] were 84% and 78%, respectively. Moreover, on Neutrophil elastase, the affinity corresponds to a Ki of 4.6 nM.
Molecule `CC(C)[C@H](NC(=O)[C@@H]1CCCN1C(=O)[C@@H](NC(=O)c1ccc(C(=O)NS(=O)(=O)c2ccc(Cl)cc2)cc1)C(C)C)C(=O)c1nc2cc(O)ccc2o1` displayed a Lw/Bw in assay [1] of 38. The figures for the Reduction in assay [2] and in assay [3] were 57% and 40%, respectively.
`COc1ccc2oc(C(=O)[C@@H](NC(=O)[C@@H]3CCCN3C(=O)[C@@H](NC(=O)OCc3ccccc3)C(C)C)C(C)C)nc2c1` came in with an inhibitory constant (Ki) at Neutrophil elastase of 1.9 nM.
Same read-out and setting: under `COC(=O)c1ccc2oc(C(=O)[C@@H](NC(=O)[C@@H]3CCCN3C(=O)[C@@H](NC(=O)OCc3ccccc3)C(C)C)C(C)C)nc2c1` stands 0.37 nM; under `CC(C)[C@H](NC(=O)[C@@H]1CCCN1C(=O)[C@@H](NC(=O)OCc1ccccc1)C(C)C)C(=O)c1nc2cc(C(=O)ON)ccc2o1`, 1 nM.
For the molecule `COC(=O)c1ccc2nc(C(=O)[C@@H](NC(=O)[C@@H]3CCCN3C(=O)[C@@H](NC(=O)OCc3ccccc3)C(C)C)C(C)C)oc2c1`, the affinity on Neutrophil elastase, expressed as Ki, was 0.55 nM.
As to `CC(C)[C@H](NC(=O)[C@@H]1CCCN1C(=O)[C@@H](NC(=O)c1ccc(S(N)(=O)=O)cc1)C(C)C)C(=O)c1nc2ccccc2o1`, the Reduction in assay [2] is recorded as -44%; in assay [3], -42%.
In turn, `CC(C)[C@H](NC(=O)[C@@H]1CCCN1C(=O)[C@@H](NC(=O)OCc1ccccc1)C(C)C)C(=O)c1nc2cc(C(=O)O)ccc2o1` displayed a Ki on Neutrophil elastase of 4.2 nM.
Consider `COC(=O)c1ccc2oc(C(=O)[C@@H](NC(=O)[C@@H]3CCCN3C(=O)[C@@H](NC(=O)c3ccc(S(N)(=O)=O)cc3)C(C)C)C(C)C)nc2c1`, for which the Lw/Bw in assay [1] was 15. Moreover, the values for the Reduction in assay [2] and in assay [3] were -32% and 30%, respectively.
In turn, `CC(C)[C@H](NC(=O)[C@@H]1CCCN1C(=O)[C@@H](NC(=O)OCc1ccccc1)C(C)C)C(=O)c1nc2cc(CO[Si](C)(C)C(C)(C)C)ccc2o1` displayed a Ki on Neutrophil elastase of 0.43 nM.
In the case of `CC(C)[C@H](NC(=O)[C@@H]1CCCN1C(=O)[C@@H](NC(=O)OCc1ccccc1)C(C)C)C(=O)c1nc2cc(CO)ccc2o1`, affinity at Neutrophil elastase was put at a Ki of 2.4 nM.
